SMILES strings stand for the structures.

For one data set, the system named is Hamster. Nature of the data set: Activity measured as 4-aminoazobenzene (AAB) transacetylation rate with partially purified hamster hepatic enzyme. Format: ADME. To be noted: cricetinae, in vitro. The essentials: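 Hamster liver (male golden Syrian) 105000g supernatant, ammonium sulfate-fractionated (two- to three-fold), in 0.05 M sodium pyrophosphate pH 7, 1 mM DTT with KCl. 2-min 37 °C equilibration, then hydroxamic acid plus AAB added. Final: 1.0 mM donor, 0.15 mM AAB, 1.0 mg/mL protein, 2.0 min (exceptions: 0.5–0.6 mM donor, 3.5 min). TCA/EtOH stop, A497. Mean ± SE, N = 15–30.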

Data set [1] in a line: Apparent inactivation rate constant was evaluated. The procedure, abridged: (§1)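 Partially purified hamster hepatic AHAT was preincubated at 37 °C in pyrophosphate buffer pH 7, 1 mM DTT, KCl, with five inactivator concentrations (0.005–1.0 mM final) for five preincubation periods (1–15 min). Remaining AAB transacetylation activity was then assayed. kobsd came from semilog plots of percent remaining activity vs. time. k_i and K_D came from double-reciprocal plots of kobsd vs. concentration. Three experiments, each in triplicate.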

Data set [2] can be described thus: Apparent dissociation (binding) rate constant was evaluated. Format: ADME. The procedure, abridged:
as §1

Data set [3] concerns Cricetinae gen. sp. In words: Percent protection from inactivation of AHAT was determined using guanosine phosphate. The data set is classed as functional, Cricetulus griseus. Also on record: concentration or dose not given beside the values. The essentials: (§2)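 Run as in the inactivation kinetics: hamster hepatic AHAT was preincubated at 37 °C with a saturating inactivator concentration for 2–20 min (to maximal inactivation). Nucleophile was present at 10 mM (L-cysteine, L-methionine, glutathione, guanosine phosphate) or tRNA at 1 mg/mL. Remaining AAB transacetylation activity was then measured. Protection = percent remaining activity with minus without nucleophile. Mean ± SE of three experiments.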

Data set [4] has as its system Cricetinae gen. sp. In words: Percent protection from inactivation of AHAT was determined using t-RNA. Also on record: concentration or dose not given beside the values. The data set is classed as functional, Cricetulus griseus. The procedure, abridged: as §2
In data set [5] the test system is Cricetinae gen. sp. Nature of the data set: Percent protection from inactivation of AHAT was determined using L-cysteine. The data set is classed as functional, Cricetulus griseus. Details: concentration or dose not given beside the values. The essentials:
as §2

Data set [6] has as its system Cricetinae gen. sp. In words: Percent protection from inactivation of AHAT was determined using L-methionine. The data set is classed as functional, Cricetulus griseus. Also on record: concentration or dose not given beside the values. The essentials: as §2
Data set [7] has as its system Cricetinae gen. sp. In words: Percent protection from inactivation of AHAT was determined using glutathione. Format: functional, Cricetulus griseus. Also on record: concentration or dose not given beside the values. The procedure, abridged:
as §2

The nature of data set [8]: Ratio of apparent inactivation rate constant to apparent dissociation (binding) rate constant was determined.
For data set [9], the system named is N-arylhydroxamic acid N,O-acyltransferase (Mesocricetus auratus). Nature of the data set: Percent protection from inactivation of AHAT was determined using t-RNA.
The test system is the same in data set [10]. In words: Percent protection from inactivation of AHAT was determined using L-cysteine.
The test system is the same in data set [11]. Nature of the data set: Percent protection from inactivation of AHAT was determined using glutathione.
For data set [12] the test system is unchanged. Nature of the data set: Percent protection from inactivation of AHAT was determined using L-methionine.
Data set [13] shares this test system. Nature of the data set: Percent protection from inactivation of AHAT was determined using guanosine phosphate.

For orientation: kinact means the rate constant of inactivation at saturating inhibitor. As a reminder, the kinact/KI is the maximal inactivation rate divided by the concentration that gives half of it. As to `CCCCOc1ccc2c(c1)Cc1cc(N(O)C(C)=O)ccc1-2`, the Rate in the data set with Hamster worked out at 4.6 nmol/mg/min. For the same compound, in data set [1], the kinact amounted to 0.58 min⁻¹. In addition, the Kd in data set [2] was determined as 5.7 µM. The Protection in the data set on Cricetinae gen. sp. [3] is on record as 18.9%; in the data set on Cricetinae gen. sp. [4], 18%; with Cricetinae gen. sp. [5], 9.3%; in the data set with Cricetinae gen. sp. [6] it was 8.1%; in the data set with Cricetinae gen. sp. [7], 6%. For the same compound, the second-order inactivation constant (kinact/KI) in data set [8] was found to be 1690 M⁻¹ s⁻¹.

The compound `CC(=O)N(O)c1ccc2c(c1)Cc1ccccc1-2` gave a Rate in the data set with Hamster of 20.9 nmol/mg/min. Further, the kinact in data set [1] came to 1.95 min⁻¹. Also, in data set [2], the Kd came out at 88.8 µM. Besides, the Protection in the data set on Cricetinae gen. sp. [3] was 34.9%; in the data set on Cricetinae gen. sp. [4] it was 1.9%; with Cricetinae gen. sp. [5] it was 39.1%; in the data set on Cricetinae gen. sp. [6] it was 23.1%; in the data set with Cricetinae gen. sp. [7], 15.7%. Besides, the kinact/KI in data set [8] was determined as 360 M⁻¹ s⁻¹.

Take `COc1ccc2c(c1)Cc1cc(N(O)C(C)=O)ccc1-2`: the Rate in the data set on Hamster stood at 10.9 nmol/mg/min. The kinact in [1] is 3.73 min⁻¹. The Kd in [2] came out at 35.1 µM. Further, the Protection in the data set on Cricetinae gen. sp. [3] was determined as 54.9%; in the data set on Cricetinae gen. sp. [4], 32.2%; in the data set on Cricetinae gen. sp. [5], 47.6%; in the data set on Cricetinae gen. sp. [6] it was 28.3%; with Cricetinae gen. sp. [7], 46.1%. Also, in data set [8], the kinact/KI was found to be 1770 M⁻¹ s⁻¹.

`CC(=O)N(O)c1ccc2c(c1)Cc1cc(Cl)ccc1-2` gave a Rate with Hamster of 20.1 nmol/mg/min. Moreover, the kinact in data set [1] came to 0.76 min⁻¹. Moreover, the Kd in data set [2] worked out at 48.8 µM. Moreover, the kinact/KI in data set [8] was 258 M⁻¹ s⁻¹.

As for `CC(=O)c1ccc2c(c1)Cc1cc(N(O)C(C)=O)ccc1-2`, the Rate in the data set on Hamster turned out to be 13.7 nmol/mg/min. In addition, the kinact in [1] was 0.25 min⁻¹. In data set [2], the Kd came out at 0.4 µM. In addition, the Protection in the data set on Cricetinae gen. sp. [3] came to 1.4%; in the data set on Cricetinae gen. sp. [4], 8.3%; with Cricetinae gen. sp. [5] it was 32.4%; in the data set on Cricetinae gen. sp. [6] it was 0.3%; in the data set with Cricetinae gen. sp. [7], 26.3%. The kinact/KI in [8] is 10400 M⁻¹ s⁻¹.

Compound `CC(=O)N(O)c1ccc2c(c1)Cc1cc(I)ccc1-2` showed a Rate with Hamster of 5.3 nmol/mg/min. The kinact in data set [1] came to 0.07 min⁻¹. In addition, the Kd in [2] came out at 0.4 µM. For the same compound, the kinact/KI in [8] is 2900 M⁻¹ s⁻¹.

In the case of `CC(=O)N(O)c1ccc2c(c1)Cc1cc(F)ccc1-2`, the Rate with Hamster was found to be 26.8 nmol/mg/min. In data set [1], the kinact came to 2.59 min⁻¹. Also, the Kd in data set [2] is 129 µM. Also, the Protection was found to be 58.4% in the data set on Cricetinae gen. sp. [3]; 17.6% with Cricetinae gen. sp. [4]; 54.5% in the data set on Cricetinae gen. sp. [5]; 38.2% in the data set with Cricetinae gen. sp. [6]; 55.2% with Cricetinae gen. sp. [7]. The kinact/KI in data set [8] came to 334 M⁻¹ s⁻¹.

Turning to `CCOc1ccc2c(c1)Cc1cc(N(O)C(C)=O)ccc1-2`, the Rate in the data set on Hamster is 9.6 nmol/mg/min. The kinact in data set [1] came out at 0.67 min⁻¹. The Kd in data set [2] was 3.8 µM. For the same compound, the kinact/KI in data set [8] was 2940 M⁻¹ s⁻¹. The Protection in data set [9] is 19.2%; in [10], 34.2%; in data set [11], 39.4%; in data set [12] it was 43.3%; in [13], 21.3%.

As for `CC(=O)N(O)c1ccc2c(c1)Cc1cc(C#N)ccc1-2`, the Rate in the data set with Hamster is 16.5 nmol/mg/min. In data set [1], the kinact is 0.09 min⁻¹. Further, the Kd in [2] was 40 µM. Moreover, the Protection came out at 5.9% in the data set with Cricetinae gen. sp. [3]; 2.9% in the data set with Cricetinae gen. sp. [4]; 35.9% in the data set with Cricetinae gen. sp. [5]; 8% in the data set on Cricetinae gen. sp. [6]; 30.5% in the data set with Cricetinae gen. sp. [7]. Besides, the kinact/KI in [8] was 37.5 M⁻¹ s⁻¹.

In turn, `CC(=O)N(O)c1ccc2c(c1)Cc1cc(Br)ccc1-2` gave a Rate in the data set with Hamster of 20.5 nmol/mg/min. Besides, the kinact in [1] amounted to 0.22 min⁻¹. Further, the Kd in data set [2] worked out at 5.9 µM. The Protection in the data set on Cricetinae gen. sp. [3] worked out at 26.9%; with Cricetinae gen. sp. [4], 0%; with Cricetinae gen. sp. [5], 31.1%; in the data set with Cricetinae gen. sp. [6], 6.6%; with Cricetinae gen. sp. [7] it was 34.7%. Besides, the kinact/KI in [8] came out at 620 M⁻¹ s⁻¹.

The values above are taken from ChEMBL document CHEMBL1123063, “Mechanism-based inactivation of N-arylhydroxamic acid N,O-acyltransferase by 7-substituted-N-hydroxy-2-acetamidofluorenes” (J Med Chem, 1985).
